Source: paper PMC4180501 (Biochimica et biophysica acta, 2012)
Positions count from the first letter of the chain named. Where two headings read alike, the source gives them in different places. Blank lines part the entries; values can stand above or below the molecule they belong to.

Key:
GK- W257 (W99R/W167F) [1] = biological target: T1, GK- W257 (W99R/W167F) (Homo sapiens, UniProt P35557, W167F/W99R); conditions: read-out: ATP KM; W-257; no GKA; no glycerol; ref [19]; cited from earlier work
T1 sequence (P35557 1-465 W99R/W167F): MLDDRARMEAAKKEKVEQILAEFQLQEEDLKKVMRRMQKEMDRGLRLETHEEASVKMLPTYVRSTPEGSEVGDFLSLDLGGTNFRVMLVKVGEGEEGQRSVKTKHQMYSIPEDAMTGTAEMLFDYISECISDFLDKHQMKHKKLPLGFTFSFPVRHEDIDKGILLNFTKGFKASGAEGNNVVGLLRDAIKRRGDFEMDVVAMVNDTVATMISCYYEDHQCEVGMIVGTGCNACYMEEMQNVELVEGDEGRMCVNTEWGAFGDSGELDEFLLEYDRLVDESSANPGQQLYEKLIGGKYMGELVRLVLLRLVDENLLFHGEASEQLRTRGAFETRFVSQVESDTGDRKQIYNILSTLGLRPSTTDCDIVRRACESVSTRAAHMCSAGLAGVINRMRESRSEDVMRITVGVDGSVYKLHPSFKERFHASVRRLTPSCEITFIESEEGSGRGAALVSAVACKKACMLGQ

GK-W167 (W99R/W257F) [2] = biological target: T2, GK-W167 (W99R/W257F) (Homo sapiens, UniProt P35557, W257F/W99R); conditions: read-out: ATP KM; W-167; no GKA; no glycerol; ref [19]; cited from earlier work
T2 sequence (P35557 1-465 W99R/W257F): T1 sequence (P35557 1-465 W99R/W167F) with F167W, W257F

GK-WT [3] = biological target: T3, GK-WT (Homo sapiens, UniProt P35557); conditions: read-out: ATP KM, no GKA, no glycerol, ref [19]; cited from earlier work
T3 sequence (P35557 1-465): T1 sequence (P35557 1-465 W99R/W167F) with R99W, F167W

GK-W99 (W167F/W257F) [4] = biological target: T4, GK-W99 (W167F/W257F) (Homo sapiens, UniProt P35557, W167F/W257F); test: NADP+-coupled spectrophotometric kinetic assay; format: biochemical; conditions: read-out: ATP KM; W-99; no GKA; 30% glycerol
T4 sequence (P35557 1-465 W167F/W257F): T1 sequence (P35557 1-465 W99R/W167F) with R99W, W257F
How it was run: (§1)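 Recombinant human β-cell glucokinase single-Trp variant, expressed in E. coli as a GST fusion and sequence-verified. Catalytic parameters came from an NADP+-coupled spectrophotometric assay run with or without 30% glycerol. Hill coefficient and glucose S0.5 were obtained by fitting v/Vmax = [glucose]^H/(K′+[glucose]^H), with […].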

GK-W99 (W167F/W257F) [5] = biological target: T4, GK-W99 (W167F/W257F); conditions: read-out: ATP KM; W-99; no GKA; no glycerol; ref [19]; cited from earlier work
GK-WT [6] = biological target: T3, GK-WT; test: NADP+-coupled spectrophotometric kinetic assay; format: biochemical
GK- W257 (W99R/W167F) [7] = biological target: T1, GK- W257 (W99R/W167F); test: NADP+-coupled spectrophotometric kinetic assay; format: biochemical; conditions: read-out: ATP KM; W-257; no GKA; 30% glycerol
GK-W167 (W99R/W257F) [8] = biological target: T2, GK-W167 (W99R/W257F); test: NADP+-coupled spectrophotometric kinetic assay; format: biochemical; conditions: read-out: ATP KM; W-167; no GKA; 30% glycerol
How it was run: as §1

GK-WT [9] = biological target: T3, GK-WT; test: Urea unfolding/refolding of GK by tryptophan fluorescence
How it was run: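 GK-WT unfolding was followed by urea titration in 20 mM PO4, 50 mM KCl, 1 mM EDTA, 1 mM DTT, pH 7.3, 20 °C, ± 20% glycerol, ± 300 mM glucose. I320/I360 was read at 295 nm excitation, and ΔGu(H2O) came from a two-state fit. Reversibility was tested after 30 min in 4 or 8 M urea, then dialysis, by restoration of the spectrum and glucose response.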

GK-WT [10] = biological target: T3, GK-WT; test: Temperature dependent tryptophan fluorescence; conditions: glycerol present, absence of glucose
How it was run: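 Tryptophan emission spectra of about 3 µM GK in 5 mM K-phosphate, pH 7.3, 100 mM KCl were recorded from 10 to 65 °C in a thermostatted, thermocouple-monitored cell. […] Line 7 also used ± 20% glycerol. Denaturation was followed as the I320/I360 ratio and its temperature derivative.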

GK-WT [11] = biological target: T3, GK-WT; test: DSC thermal denaturation
How it was run: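 Wild-type recombinant human GK was run by DSC at 0.3 mg/ml (6 µM) in 5 mM phosphate, 100 mM KCl, pH 7.3, in buffer or 20% glycerol, with glucose up to 300 mM. The scan was 0.25 degree/min against a protein-free reference. Tm was plotted against glucose and fit to a hyperbola for EC50. Unfolding rate constant used k=vCp/(Qt−Q) to derive activation energy.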

Km (GK-W99 (W167F/W257F) [4]): 710 µM
Km (GK-WT [6]; read-out: ATP KM, GK-WT, no GKA, 30% glycerol): 230 µM
Km (GK- W257 (W99R/W167F) [7]): 710 µM
Km (GK-W167 (W99R/W257F) [8]): 300 µM
SMILES: Nc1ncnc2c1ncn2[C@@H]1O[C@H](COP(=O)(O)OP(=O)(O)OP(=O)(O)O)[C@@H](O)[C@H]1O [ATP]
Km (GK- W257 (W99R/W167F) [1]): 3350 µM
Km (GK-W167 (W99R/W257F) [2]): 780 µM
Km (GK-WT [3]): 460 µM
Km (GK-W99 (W167F/W257F) [5]): 1630 µM

ΔGu(H2O) of urea denaturation (GK-WT [9]; GK-WT in 20% glycerol, 20°C, pH 7.3): 1.84 kcal/mol
Q10 of the GK reaction (GK-WT [6]; presence of glycerol): 1.47
TmF (GK-WT [10]): 48 °C
ΔH thermal denaturation (GK-WT [11]; GK-WT in 20% glycerol, no D-glucose): 126 kcal/mol
Tm (GK-WT [11]; GK-WT in 20% glycerol, no D-glucose, DSC): 51.3 °C
Ea thermal denaturation (GK-WT [11]; GK-WT, 20% glycerol, 0 mM D-glucose): 131.5 kcal/mol
SMILES: OCC(O)CO [glycerol]

reversibility of GK unfolding (GK-WT [9]; 4 or 8 M urea, TF studies, urea removed by dialysis): fully reversible
SMILES: NC(N)=O [urea]
